A word on the zone of inhibition: it is the extent of the growth-free halo in a diffusion test. Low readings indicate little suppression of growth, high ones wide suppression of growth. The term Inhibition denotes how much of the control response was suppressed. A low value points to a response near the control. What is called MIC is the least concentration at which growth counts as inhibited. Lower therefore signals inhibition by little substance.

We go through 14 compounds from ChEMBL document CHEMBL1146374, “Clubbed triazoles: a novel approach to antitubercular drugs” (Eur J Med Chem, 2007).

In brackets after ≈: the same amount, converted by molar mass.

One series deals with Pseudomonas aeruginosa. The series can be described thus: Antibacterial activity against Pseudomonas aeruginosa at 50 to 100 uM after 24 hrs by well diffusion method. The series is classed as functional. The procedure, abridged: (§1)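 Agar well diffusion: nutrient agar plates with 10 mm wells cut by sterile cork borer; 24-h subcultured bacteria swabbed onto the plates from nutrient broth. Compounds were dissolved in chloroform and added to wells at […]. Gentamycin served as the standard antibiotic.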

Series [1] is described as follows: Cytotoxicity against Vero-C1008 cells at 6.25 to 50 ug/ml. The class given is cell-based. The note with it: chlorocebus sabaeus. The procedure, abridged: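 Vero-C-1008 cells were exposed to compounds at several concentrations across 6.25–50 µg/ml. Cytotoxicity was read out by neutral red uptake.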
The subject of a further series is Escherichia coli. The series can be described thus: Antibacterial activity against Escherichia coli at 50 to 100 uM after 24 hrs by well diffusion method. The class given is functional. In a few lines: as §1
Another series has as its system Salmonella typhi. The series can be described thus: Antibacterial activity against Salmonella typhi at 50 to 100 uM after 24 hrs by well diffusion method. The series is classed as functional, Salmonella enterica subsp. enterica serovar Typhi. In a few lines:
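Agar well diffusion on nutrient agar plates; wells cut with a 10 mm sterile cork borer. Plates swabbed with 24-h subcultured bacteria from nutrient broth. Compounds dissolved in chloroform and added to wells at a range of concentrations. Gentamycin was the standard.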

The next series has as its system Staphylococcus aureus. The series can be described thus: Antibacterial activity against Staphylococcus aureus at 50 to 100 uM after 24 hrs by well diffusion method. The class given is functional. In a few lines:
as §1
On the technique in general: A growth-free zone around the sample is the usual read-out of agar diffusion tests.

The subject of series [2] is Mycobacterium tuberculosis. Kind of series: Growth inhibition of Mycobacterium tuberculosis H37Rv at 6.25 ug/ml by Microplate Alamar Blue Assay. The class given is functional. Conditions: read-out: GI. The procedure, abridged: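 Primary single-concentration screen against M. tuberculosis H37Rv (ATCC 27294) in BACTEC 12B medium by MABA broth microdilution, read as % inhibition. Compounds that fluoresce were tested in the BACTEC 460 radiometric system. More than 95% inhibition was the activity cutoff.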

The test system of series [3] is Mycobacterium tuberculosis. Kind of series: (§2) Antituberculosis activity against Mycobacterium tuberculosis H37Rv by Microplate Alamar Blue Assay. The class given is functional. The procedure, abridged:
(§3)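 MIC against M. tuberculosis H37Rv (ATCC 27294) in BACTEC 12B medium by broth microdilution (MABA). Primary actives were retested at lower concentrations. MIC is the lowest concentration giving a […] fluorescence reduction versus controls. Fluorescent compounds were run in the BACTEC 460 radiometric system. Rifampin was the reference.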
(Resazurin is reduced to fluorescent resorufin, in cell work by metabolically active cells.)

For series [4], the system named is Mycobacterium tuberculosis. The series is described as §2. The class given is functional. In a few lines: as §3
The source holds these as a separate data set.

For the compound `O=C(CSc1nnc(Cc2csc(NC(=O)c3ccccc3)n2)n1NC(=O)c1ccccc1)N/N=C/c1ccccc1`, the zone of inhibition with Pseudomonas aeruginosa was 30 mm; in the series with Escherichia coli, 30 mm; in the series with Staphylococcus aureus it was 32 mm. In addition, the Activity entry in series [1] is “Non-toxic”. This compound had an Inhibition in the series with Salmonella typhi of 27%. In series [2], the inhibition of growth at 6.25 µg/mL is 98%. Besides, the minimal inhibitory concentration (MIC) is 0.39 µM (≈ 0.233 µg/mL) in series [3] and below 6.25 µg/mL in series [4].
For `NNC(=O)CSc1nnc(Cc2csc(NC(=O)CCl)n2)n1NC(=O)c1ccccc1`, the figures for the zone of inhibition in the series with Pseudomonas aeruginosa, in the series with Escherichia coli and with Staphylococcus aureus were 16 mm, 12 mm and 16 mm, respectively. Besides, the Activity result in series [1] was “Non-toxic”. The compound also registered an Inhibition with Salmonella typhi of 14%. Further, the inhibition of growth at 6.25 µg/mL in series [2] amounted to 98%. Besides, the minimal inhibitory concentration (MIC) in series [3] was 3.13 µM (≈ 1.51 µg/mL); in series [4] it was below 6.25 µg/mL.
`CC(=O)Nc1nc(Cc2nnc(SCC(=O)N/N=C/c3ccccc3)n2NC(=O)c2ccccc2)cs1`: the Activity result in series [1] is given as “Non-toxic”. Also, in series [2], the inhibition of growth at 6.25 µg/mL was 96%. Also, the MIC was 1.56 µM (≈ 0.834 µg/mL) in series [3] and below 6.25 µg/mL in series [4].
The like results for `O=C(CSc1nnc(Cc2csc(NC(=O)CCl)n2)n1NC(=O)c1ccccc1)N/N=C/c1ccccc1` were, in that order, “Non-toxic”, 98%, 0.78 µM (≈ 0.444 µg/mL) and below 6.25 µg/mL.
Take `CC(=O)Nc1nc(Cc2nnc(SCC(=O)NN)n2NC(=O)c2ccccc2)cs1`: the zone of inhibition with Pseudomonas aeruginosa came to 32 mm; with Escherichia coli it was 26 mm; with Staphylococcus aureus it was 32 mm. Further, the Activity entry in series [1] is listed as “Non-toxic”. For the same compound, the Inhibition in the series with Salmonella typhi is recorded as 24%. For the same compound, the inhibition of growth at 6.25 µg/mL in series [2] worked out at 100%. Moreover, the results for the minimal inhibitory concentration (MIC) in series [3] and in series [4] were 3.13 µM (≈ 1.4 µg/mL) and below 6.25 µg/mL, respectively.
Regarding `O=C(O)CCNc1nc(Cc2nnc(SCC(=O)N/N=C\c3ccccc3)n2NC(=O)c2ccccc2)cs1`, the zone of inhibition is 12 mm in the series with Pseudomonas aeruginosa, 14 mm with Escherichia coli and 18 mm in the series with Staphylococcus aureus. In series [1], the Activity result is “Non-toxic”. Besides, the Inhibition in the series on Salmonella typhi stood at 12%. Besides, in series [2], the inhibition of growth at 6.25 µg/mL came to 98%. The MIC is 3.13 µM (≈ 1.77 µg/mL) in series [3] and below 6.25 µg/mL in series [4].
On to `NNC(=O)CSc1nnc(Cc2csc(NCCC(=O)O)n2)n1NC(=O)c1ccccc1`, for which the zone of inhibition in the series with Pseudomonas aeruginosa was found to be 18 mm; in the series on Escherichia coli, 14 mm; in the series on Staphylococcus aureus it was 20 mm. The Activity result in series [1] is “Non-toxic”. The Inhibition with Salmonella typhi was 12%. For the same compound, the inhibition of growth at 6.25 µg/mL in series [2] is 96%. Moreover, the MIC is 6.25 µM (≈ 2.98 µg/mL) in series [3] and below 6.25 µg/mL in series [4].
As for `CC(=O)Nc1nc(Cc2nnc(SCC#N)n2NC(=O)c2ccccc2)cs1`, the zone of inhibition is 22 mm with Pseudomonas aeruginosa, 20 mm in the series with Escherichia coli and 22 mm in the series with Staphylococcus aureus. Also, in series [1], the Activity result is on record as “Non-toxic”. The Inhibition with Salmonella typhi is listed as 16%. Moreover, in series [2], the inhibition of growth at 6.25 µg/mL came to 97%. Further, the MIC in series [3] was 6.25 µM (≈ 2.58 µg/mL); in series [4], below 6.25 µg/mL.
Regarding `NNC(=O)CSc1nnc(Cc2csc(NC(=O)c3ccccc3)n2)n1NC(=O)c1ccccc1`, the zone of inhibition in the series with Pseudomonas aeruginosa was 34 mm; in the series on Escherichia coli it was 30 mm; in the series with Staphylococcus aureus it was 33 mm. In addition, the Activity result in series [1] is given as “Non-toxic”. This compound also registered an Inhibition in the series with Salmonella typhi of 29%. The inhibition of growth at 6.25 µg/mL in series [2] was 100%. Moreover, the minimal inhibitory concentration (MIC) in series [3] is 6.25 µM (≈ 3.18 µg/mL); in series [4], below 6.25 µg/mL.
Consider `CC(=O)Nc1nc(Cc2nnc(S)n2N)cs1`, for which the zone of inhibition with Pseudomonas aeruginosa is 16 mm; in the series on Escherichia coli, 15 mm; in the series on Staphylococcus aureus, 18 mm. The Activity result in series [1] is “Non-toxic”. The compound also returned an Inhibition in the series on Salmonella typhi of 14%. In addition, in series [2], the inhibition of growth at 6.25 µg/mL was found to be 100%. Moreover, the minimum inhibitory concentration (MIC) in series [3] is 6.25 µM (≈ 1.69 µg/mL); in series [4] it was below 6.25 µg/mL.
For `N#CCSc1nnc(Cc2csc(NCCC(=O)O)n2)n1NC(=O)c1ccccc1`, the zone of inhibition in the series on Pseudomonas aeruginosa came to 24 mm; with Escherichia coli, 20 mm; with Staphylococcus aureus, 26 mm. In series [1], the Activity entry is listed as “Non-toxic”. In the series on Salmonella typhi, the Inhibition is reported as 20%. For the same compound, the minimum inhibitory concentration (MIC) in series [4] was below 6.25 µg/mL.
`CO[C@H]1/C=C/O[C@@]2(C)Oc3c(C)c(O)c4c(O)c(c(/C=N/N5CCN(C)CC5)c(O)c4c3C2=O)NC(=O)/C(C)=C\C=C\[C@H](C)[C@H](O)[C@@H](C)[C@@H](O)[C@@H](C)[C@H](OC(C)=O)[C@@H]1C` [RIFAMPIN]: the inhibition of growth at 6.25 µg/mL in series [2] is 97%. The compound also showed an MIC in series [4] of 15 µg/mL (≈ 18.2 µM).
As to `Nn1c(S)nnc1Cc1csc(NC(=O)c2ccccc2)n1`, the zone of inhibition in the series with Pseudomonas aeruginosa was 20 mm; with Escherichia coli it was 18 mm; in the series on Staphylococcus aureus, 22 mm. Moreover, the Activity entry in series [1] is on record as “Non-toxic”. The same compound yielded an Inhibition with Salmonella typhi of 14%. The compound further gave an MIC in series [4] below 6.25 µg/mL.
With `N#CCSc1nnc(Cc2csc(NC(=O)c3ccccc3)n2)n1NC(=O)c1ccccc1`, the figures for the zone of inhibition in the series with Pseudomonas aeruginosa, in the series with Escherichia coli and in the series with Staphylococcus aureus were 24 mm, 22 mm and 26 mm, respectively. Further, the Activity entry in series [1] was “Non-toxic”. For the same compound, the Inhibition in the series with Salmonella typhi was determined as 18%. In series [2], the inhibition of growth at 6.25 µg/mL worked out at 100%. The minimal inhibitory concentration (MIC) was 3.13 µM (≈ 1.49 µg/mL) in series [3] and below 6.25 µg/mL in series [4].
